Screens from PubChem BioAssay.
TRPC4 PAM = TRPC4 (mouse) allosteric potentiation; Q9QUQ5; HEK293 TRPC4beta/mu-opioid, DAMGO EC20, Fluo-4 Ca2+ flux; stronger effect = higher value; B-score at 10 µM; hit rate 0.42% among 310,000; AID 2227;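 active = B-score of calcium response area above 5 SD of library B-scores, with initial fluorescence ratio within 5 SD of library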
TRPC4 act = TRPC4 (mouse) channel activation; hit rate 0.49% among 310,000; Q9QUQ5; B-score at 10 µM; HEK293 TRPC4beta/mu-opioid, Fluo4 calcium fluorescence; stronger effect = higher value;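 active = B-score above 5 SD of library B-scores, and initial fluorescence ratio not above library mean plus 5 SD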;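 also: positive B-score marks a calcium rise read as TRPC4 activation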
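Test system: HEK293 cells stably co-expressing mouse TRPC4beta and mu-opioid receptor | Schedule: Fluo4 dye loading 45 min at room temperature, 110 s recording | Measured by: Kinetic Fluo4 calcium fluorescence, 5 s baseline at 1 Hz | Evaluation: B score of integrated ratio | Controls: Buffer (low) and maximal DAMGO (high)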
TRPC6 activator = activators of mouse TRPC6 channel; HEK293-TRPC6 membrane potential dye fluorescence; stronger effect = higher value; hit rate 0.13% among 310,000; B-score at 10 µM;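 active = B-score of the integrated fluorescence ratio above library mean plus 3 SD, and starting fluorescence ratio within library mean plus 5 SD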;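 also: higher score means more depolarization so channel activation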
Target sequence (Q61143 whole entry, looked up): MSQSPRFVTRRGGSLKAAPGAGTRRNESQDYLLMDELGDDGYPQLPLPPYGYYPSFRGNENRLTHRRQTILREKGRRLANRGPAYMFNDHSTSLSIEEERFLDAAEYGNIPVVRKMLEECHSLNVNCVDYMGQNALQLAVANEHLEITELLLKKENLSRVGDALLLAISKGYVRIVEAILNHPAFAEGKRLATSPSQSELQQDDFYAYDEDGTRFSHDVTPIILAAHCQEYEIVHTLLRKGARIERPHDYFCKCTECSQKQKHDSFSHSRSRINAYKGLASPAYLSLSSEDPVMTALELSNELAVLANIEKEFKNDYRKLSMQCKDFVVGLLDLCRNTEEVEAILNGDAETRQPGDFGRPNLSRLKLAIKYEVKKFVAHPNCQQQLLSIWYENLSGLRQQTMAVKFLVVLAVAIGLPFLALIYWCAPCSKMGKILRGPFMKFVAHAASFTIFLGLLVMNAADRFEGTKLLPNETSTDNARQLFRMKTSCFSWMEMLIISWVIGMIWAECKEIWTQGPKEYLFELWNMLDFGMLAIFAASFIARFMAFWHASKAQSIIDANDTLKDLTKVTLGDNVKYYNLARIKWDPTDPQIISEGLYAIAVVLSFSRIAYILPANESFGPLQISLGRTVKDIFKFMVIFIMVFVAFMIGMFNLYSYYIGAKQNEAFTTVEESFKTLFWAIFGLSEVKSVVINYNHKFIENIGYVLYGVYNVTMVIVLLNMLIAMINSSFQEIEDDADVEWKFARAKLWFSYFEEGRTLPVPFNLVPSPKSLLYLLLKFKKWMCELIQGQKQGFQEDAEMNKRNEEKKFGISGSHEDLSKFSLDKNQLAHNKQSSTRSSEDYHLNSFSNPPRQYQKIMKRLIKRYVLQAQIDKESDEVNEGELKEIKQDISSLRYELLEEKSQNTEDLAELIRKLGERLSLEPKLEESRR
TRPC6 inh = blocks the mouse TRPC6 cation channel | B-score at 10 µM | Q61143 | hit rate 1.1% among 310,000 | HEK293-TRPC6, membrane potential dye, ACh-evoked depolarization; stronger effect = lower value;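 active = B-score under library mean minus 3 SD, initial fluorescence not abnormally high, positive integrated signal ratio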;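 also: B-score derived from integrated fluorescence ratio over the kinetic read; more negative B-score means stronger inhibition of depolarization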
TRPC4 block = TRPC4 (mouse) channel inhibition; HEK293 TRPC4beta/mu-opioid, DAMGO-evoked Fluo4 calcium flux; stronger effect = lower value; B-score at 10 µM; hit rate 0.39% among 300,000; Q9QUQ5;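 active = B-score over 3 SD under the library average, no early fluorescence shift, positive overall ratio signal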
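Assay system: HEK293 cells with stable TRPC4beta plus mu-opioid receptor expression; Probe or stimulus: DAMGO in two steps, submaximal then maximal; Dosing: single-point compound dosing; Measured by: Fluo4 calcium-dye fluorescence, kinetic read; Read-out basis: B score from integrated Fluo4 fluorescence ratio.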
TRPC4 sel inh 2 = second selectivity test of TRPC6 inhibitors: effect on mouse TRPC4; shares compounds with TRPC6 inh; hit rate 42% among 920; inhibition, % at 10 µM; HEK293 TRPC4/MOR, membrane potential dye fluorescence; channel activated by saturating DAMGO dose;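 active = compounds whose fluorescence signal differed from control wells by over 3 SD, either direction, in both duplicate plates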
TRPC4 spec = selectivity of TRPC6 inhibitors: effect on mouse TRPC4; hit rate 61% among 920; AID 2777; activity change, negative = inhibition, % at 10 µM; shares compounds with TRPC6 inh; HEK293 TRPC4/mu-opioid, membrane potential fluorescence;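 active = rise or fall in signal beyond 3 SD of buffer-only wells in both replicate plates, either sign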;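 also: integrated kinetic ratio of fluorescence range over baseline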
HEK293 MPD ctr 2-1 = second check of TRPC6 inhibitor effects in parental HEK293 cells; shares compounds with TRPC6 inh; parental HEK293 membrane potential dye fluorescence; maximal acetylcholine challenge after compound addition; signal change vs control, % at 10 µM; hit rate 31% among 920; AID 2779;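 active = membrane potential signal moving either way by over 3 SD of the maximum-effect control, in both duplicate plates, meaning non-specific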
HEK293 MPD ctr-1 = counter-screen for TRPC6 inhibitors: effect in parental HEK293 cells. shares compounds with TRPC6 inh. parental HEK293 membrane potential dye fluorescence. membrane potential signal change, % at 10 µM. hit rate 60% among 920. AID 2780;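 active = membrane potential signal shifting up or down by more than 3 SD of buffer-only wells, on both duplicate plates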
HEK293 MPD ctr-2 = parental HEK293 nonspecific activity of TRPC6 modulators. membrane potential dye fluorescence. shares compounds with TRPC6 inh. hit rate 51% among 2,400. AID 488924. membrane potential signal change, % at 10 µM;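 active = membrane potential signal moves up or down beyond 5 SD from buffer-only wells, on both duplicate plates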
HEK293 MPD ctr 2-2 = parental HEK293 nonspecific activity of TRPC6 modulators, second screen. shares compounds with TRPC6 inh. membrane potential dye fluorescence; after compound, maximal acetylcholine stimulation. inhibition, % at 10 µM. hit rate 14% among 2,400. AID 488926;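 active = membrane potential signal drops by more than 5 SD from the mean control signal, in both duplicate plates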
TRPC4/MOR mod = tests whether TRPC6 modulators also affect mouse TRPC4 | shares compounds with TRPC6 inh | HEK293 TRPC4/mu-opioid, membrane potential fluorescence | percent change from control (negative = decrease, positive = increase), % at 10 µM | hit rate 69% among 2,400;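 active = membrane potential signal moved up or down beyond 5 SD of buffer control wells, in both duplicate plates, actives on both sides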
TRPC4/MOR inh 2 = mouse TRPC4 off-target activity of TRPC6 modulators, second screen; AID 488928; shares compounds with TRPC6 inh; HEK293 TRPC4/mu-opioid, membrane potential dye fluorescence; stimulated with maximal-effect DAMGO; inhibition, % at 10 µM; hit rate 55% among 2,400;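 active = drop in membrane potential signal beyond 5 SD of the control wells in both duplicate plates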;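 also: TRPC4 counter screen for TRPC6 hits run under conditions tuned for TRPC6 not TRPC4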
TRPC6 block conf = mouse TRPC6 inhibitor confirmation | hit rate 43% among 3,300 | AID 488960 | inhibition, % at 10 µM | HEK293-TRPC6, membrane potential dye, ACh-evoked depolarization | shares compounds with TRPC6 inh;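 active = fluorescence ratio falls more than 5 SD below the full-stimulation control mean, in both duplicate runs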;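 also: integrated fluorescence ratio of peak minus minimum over baseline after agonist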
TRPC6 act confirm = mouse TRPC6 activator confirmation | shares compounds with TRPC6 inh | hit rate 11% among 2,800 | HEK293-TRPC6 membrane potential dye fluorescence, FDSS | activation, % at 10 µM;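 active = ratio signal rise beyond 5 SD above unstimulated control wells' mean, seen in both duplicate runs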
A number is an active result; - = inactive; . = no result given. Hits are enriched below; roughly 2.3% of the tested compounds scored in any of these assays.

SMILES | TRPC4 PAM | TRPC4 act | TRPC6 activator | TRPC6 inh | TRPC4 block | HEK293 MPD ctr-2 | HEK293 MPD ctr 2-2 | TRPC4/MOR mod | TRPC4/MOR inh 2 | TRPC6 block conf | TRPC6 act confirm | others
Cc1cc(OCC(=O)N2CCCC2)ccc1Cl | - | - | - | - | - | . | . | . | . | . | .
CN1CCN(/N=C/c2ccc(N(C)c3ccccc3)cc2)CC1 | - | - | - | -7.1 | - | - | - | -12% | 56% | 63% | -
CCOc1cc(/C=C/C(=O)c2ccc(OC)c(CN3CCOCC3)c2)cc(Br)c1O | - | - | 20 | - | - | 184% | - | 26% | - | - | 42%
Cc1cc(N2CCOCC2)nc2ccc(NC(=O)CCC(=O)N3CCN(c4ccccc4F)CC3)cc12 | - | - | - | -6.6 | - | -67% | - | -16% | - | - | -
COC(=O)CSc1nc2sc3c(c2c(=O)n1C1CCCCC1)CCN(C)C3 | - | - | - | -9.41 | - | . | . | . | . | - | - | TRPC4 sel inh 2=78.0%;TRPC4 spec=-;HEK293 MPD ctr 2-1=-;HEK293 MPD ctr-1=-212.0%
O=C(NCc1ccco1)c1ccc2ccccc2n1 | - | - | - | -5.1 | - | - | - | - | - | 44% | .
COc1ccccc1Nc1ncnc2c1c(C)c(C)n2CCCN(C)C | - | - | - | -5.2 | - | -101% | - | -23% | 74% | 54% | -
CCCCCOc1ccc(Br)cc1CSC(=N)N | - | - | - | -6.4 | - | 135% | - | 24% | 76% | - | .
Cc1nn2c(NCCCN(C)C)c3c(nc2c1-c1ccccc1)CCCC3 | - | - | - | -6.8 | - | . | . | . | . | 63% | - | TRPC4 sel inh 2=72%;TRPC4 spec=-19%;HEK293 MPD ctr 2-1=-;HEK293 MPD ctr-1=-296%
Cc1ccc(Sc2c([N+](=O)[O-])ncn2C)cc1 | - | - | - | - | - | . | . | . | . | . | .
CC(C)c1onc(C(=O)NC2CCCCC2)c1[N+](=O)[O-] | - | - | - | - | - | . | . | . | . | . | .
CN(C)CCCNc1c2ccccc2nc2ccccc12 | - | - | - | -11 | -6 | -268% | 177% | -44% | 78% | 88% | -
N=c1c(C(=O)NCC2CCCO2)cc2c(=O)n3ccccc3nc2n1Cc1ccc(F)cc1 (stereo unspecified) | - | - | - | -6 | - | - | - | -9.5% | 48% | 48% | -
O=S(=O)(Cc1ccccc1)N(O)c1ccccc1 | - | - | - | - | - | . | . | . | . | . | .
CCOC(=O)C1CCCN(C(=O)Cn2c(=O)c3cccn3c3cccnc32)C1 (stereo unspecified) | - | - | - | - | - | . | . | . | . | . | .
CC(C)C(NC(=O)c1ccccc1NC(=O)c1ccccc1)C(=O)NNC(=O)c1ccncc1 (stereo unspecified) | - | - | - | - | - | . | . | . | . | . | .
O=C(c1cccc(F)c1)N1CCN(C2CCCCC2)CC1 | - | - | - | - | - | . | . | . | . | . | .
